Here are results for 27 compounds from ChEMBL document CHEMBL2046366, “Design, synthesis and biological evaluation of novel imidazopyridines as potential antidiabetic GSK3β inhibitors” (Bioorg Med Chem Lett, 2012).

Data set [1] in a line: AUC in ICR mouse at 27.3 mg/kg, po. The data set is classed as ADME, organism-based. Also noted: dose 27.3 mg/kg, route oral. The settings on record: plasma. Summed up: (§1)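 Single oral dose of 27.3 mg kg^-1, given as HCl salt formulation, to male ICR mice (n = 2). AUC, Cmax and Tmax were derived from plasma concentration–time data.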
Data set [2] is described as follows: Metabolic stability in mouse liver microsome after 45 mins by mass spectroscopy. The data set is classed as ADME. The settings on record: liver microsomes, read-out: Stability. Summed up: (§2)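 Compound incubated with human or mouse liver microsomes at 37 °C for 45 min. Percent compound remaining was measured by mass spectrometry.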
The nature of data set [3]: Metabolic stability in human liver microsome after 45 mins by mass spectroscopy. The data set is classed as ADME. The settings on record: liver microsomes, read-out: Stability. Summed up: as §2
On the technique in general: Liver microsomes are a subcellular fraction often used to study metabolism.

Data set [4] is described as follows: Tmax in ICR mouse at 27.3 mg/kg, po. More on the design: dose 27.3 mg/kg, route oral. The format is ADME, organism-based. The settings on record: in vivo. Summed up:
as §1

Data set [5] in a line: Cmax in ICR mouse at 27.3 mg/kg, po. The format is ADME, organism-based. More on the design: dose 27.3 mg/kg, route oral. The settings on record: in vivo. An outline of the steps:
as §1

By AUC is commonly meant concentration integrated over time. Low readings indicate low exposure, high ones high exposure. For orientation: Tmax means the time from dosing to the highest level. By Cmax is commonly meant the maximum level reached in the sampled fluid or tissue.

The structures appear in SMILES notation.

`COc1ccncc1NC(=O)c1ccnc2[nH]c(-c3cccc(Cl)c3)nc12.Cl` gave an AUC in data set [1] of 27 ng·h/mL.

In the case of `COc1cccc(-c2nc3c(C(=O)Nc4cnccc4C)ccnc3[nH]2)c1`, the figures for the remaining at 0.75 h in data set [2] and in data set [3] were 6.6% and 4%, respectively.

Turning to `CS(=O)(=O)Nc1ccc(CCNC(=O)c2ccnc3[nH]c(-c4ccc(Cl)cc4)nc23)cc1`, the results for the remaining at 0.75 h in data set [2] and in data set [3] were 70.2% and 86.6%, respectively.

As to `CS(=O)(=O)Nc1ccc(CCNC(=O)c2ccnc3[nH]c(-c4cccs4)nc23)cc1`, the results for the remaining at 0.75 h in data set [2] and in data set [3] were 2.2% and 36.8%, respectively.

Consider `COc1ccncc1NC(=O)c1ccnc2[nH]c(-c3cccc(Cl)c3)nc12`, for which the remaining at 0.75 h came out at 46.7% in data set [2] and 36.5% in data set [3].

With `CCOc1ccncc1NC(=O)c1ccnc2[nH]c(-c3ccc(F)cc3)nc12`, the remaining at 0.75 h was 36% in data set [2] and 38% in data set [3].

As to `CCN(CC)c1ccc(-c2nc3c(C(=O)Nc4cnccc4C)ccnc3[nH]2)cc1`, the remaining at 0.75 h in data set [2] and in data set [3] was 0% in each case.

On to `Cc1ccncc1NC(=O)c1ccnc2[nH]c(N3CCC(c4ccccc4)C3)nc12` (centres undefined), for which the remaining at 0.75 h stood at 28.9% in data set [2] and 36.5% in data set [3].

On to `Cc1ccc(NC(=O)c2ccnc3[nH]c(-c4ccc(F)cc4)nc23)cn1`, for which the remaining at 0.75 h in data set [2] was found to be 47.4%; in data set [3], 33.3%.

With `CN(C)S(=O)(=O)Nc1ccc(CCNC(=O)c2ccnc3[nH]c(-c4ccc(F)cc4)nc23)cc1`, the remaining at 0.75 h came to 1% in data set [2] and 7.4% in data set [3].

As for `O=C(NCCc1cccnc1Cl)c1ccnc2[nH]c(-c3ccoc3)nc12`, the remaining at 0.75 h in data set [2] came to 1.5%; in data set [3], 26.5%.

For the compound `COc1ccncc1NC(=O)c1ccnc2[nH]c(-c3ccc(F)cc3)nc12`, the remaining at 0.75 h was found to be 87% in data set [2] and 71% in data set [3].

With `O=C(NCCCc1ccc(Cl)nc1)c1ccnc2[nH]c(-c3ccc(F)cc3)nc12`, the remaining at 0.75 h in data set [2] is 4.2%; in data set [3], 25.7%.

Regarding `CCOc1ccncc1NC(=O)c1ccnc2[nH]c(-c3cccc(OC)c3)nc12`, the remaining at 0.75 h in data set [2] turned out to be 6.4%; in data set [3], 23.8%.

On to `O=C(NCCc1cccc(O)c1)c1ccnc2[nH]c(-c3ccc(F)cc3)nc12`, for which the values for the remaining at 0.75 h in data set [2] and in data set [3] were 11.1% and 12.1%, respectively.

Regarding `CCOc1ccncc1NC(=O)c1ccnc2[nH]c(-c3cccnc3)nc12`, the figures for the remaining at 0.75 h in data set [2] and in data set [3] were 6.3% and 6.5%, respectively.

As for `O=C(Nc1cccnc1)c1ccnc2[nH]c(-c3ccc(F)cc3)nc12`, in data set [2], the remaining at 0.75 h amounted to 70%.

In the case of `CN(C)S(=O)(=O)Nc1ccc(CCNC(=O)c2ccnc3[nH]c(-c4ccsc4)nc23)cc1`, the remaining at 0.75 h came to 1.6% in data set [2] and 13.3% in data set [3].

Turning to `CS(=O)(=O)Nc1ccc(CCNC(=O)c2ccnc3[nH]c(-c4ccc(F)cc4)nc23)cc1`, the remaining at 0.75 h in data set [2] worked out at 0.8%; in data set [3], 13%.

Turning to `COc1ccncc1NC(=O)c1ccnc2[nH]c(-c3ccc(F)cc3)nc12.Cl`, in data set [4], the Tmax came out at 1 h. The compound also gave a Cmax in data set [5] of 228 ng/mL. In addition, the AUC in data set [1] worked out at 545 ng·h/mL.

In data set [1], `Cc1ccncc1NC(=O)c1ccnc2[nH]c(N3CCC(c4ccccc4)C3)nc12.Cl` (centres undefined) returned an AUC of 39 ng·h/mL.

In the case of `COc1ccncc1NC(=O)c1ccnc2nc(-c3ccncc3)[nH]c12`, the remaining at 0.75 h in data set [2] came to 27%; in data set [3] it was 96%.

For `COc1ccc(-c2nc3c(C(=O)Nc4cnccc4C)ccnc3[nH]2)cc1.Cl`, the Tmax in data set [4] turned out to be 0.5 h. Also, in data set [5], the Cmax amounted to 496 ng/mL. The compound also came in with an area under the curve (AUC) in data set [1] of 645 ng·h/mL.

For `COc1ccc(-c2nc3c(C(=O)Nc4cnccc4C)ccnc3[nH]2)cc1`, the remaining at 0.75 h in data set [2] stood at 56.8%; in data set [3] it was 51.4%.

On to `Cc1ccc(NC(=O)c2ccnc3[nH]c(-c4ccc(F)cc4)nc23)cn1.Cl`, for which the Tmax in data set [4] was 3 h. Moreover, the peak concentration (Cmax) in data set [5] turned out to be 843 ng/mL. For the same compound, the AUC in data set [1] came to 2400 ng·h/mL.

With `CS(=O)(=O)Nc1ccc(CCNC(=O)c2ccnc3[nH]c(-c4ccoc4)nc23)cc1`, the remaining at 0.75 h worked out at 5.2% in data set [2] and 47% in data set [3].

Turning to `O=C(NCCc1ccc(F)nc1)c1ccnc2nc(-c3ccc(F)cc3)[nH]c12`, the figures for the remaining at 0.75 h in data set [2] and in data set [3] were 2.9% and 9.4%, respectively.
